Assay results as given in ChEMBL document CHEMBL3797186, “Single Residue Substitutions That Confer Voltage-Gated Sodium Ion Channel Subtype Selectivity in the NaV1.7 Inhibitory Peptide GpTx-1” (J Med Chem, 2016).
Positions of bridges follow the written chain, without caps; N, C: chain ends. Residues, ends and D or L forms follow the SMILES beside them.

biological target: Sodium channel protein type 5 subunit alpha (Homo sapiens, UniProt Q14524); test: Inhibition of human Nav1.5 expressed in HEK293 cells assessed as inward peak current by ion-works quattro patch clamp electrophysiology method; format: cell-based; details: not given
Sequence (Q14524 whole entry): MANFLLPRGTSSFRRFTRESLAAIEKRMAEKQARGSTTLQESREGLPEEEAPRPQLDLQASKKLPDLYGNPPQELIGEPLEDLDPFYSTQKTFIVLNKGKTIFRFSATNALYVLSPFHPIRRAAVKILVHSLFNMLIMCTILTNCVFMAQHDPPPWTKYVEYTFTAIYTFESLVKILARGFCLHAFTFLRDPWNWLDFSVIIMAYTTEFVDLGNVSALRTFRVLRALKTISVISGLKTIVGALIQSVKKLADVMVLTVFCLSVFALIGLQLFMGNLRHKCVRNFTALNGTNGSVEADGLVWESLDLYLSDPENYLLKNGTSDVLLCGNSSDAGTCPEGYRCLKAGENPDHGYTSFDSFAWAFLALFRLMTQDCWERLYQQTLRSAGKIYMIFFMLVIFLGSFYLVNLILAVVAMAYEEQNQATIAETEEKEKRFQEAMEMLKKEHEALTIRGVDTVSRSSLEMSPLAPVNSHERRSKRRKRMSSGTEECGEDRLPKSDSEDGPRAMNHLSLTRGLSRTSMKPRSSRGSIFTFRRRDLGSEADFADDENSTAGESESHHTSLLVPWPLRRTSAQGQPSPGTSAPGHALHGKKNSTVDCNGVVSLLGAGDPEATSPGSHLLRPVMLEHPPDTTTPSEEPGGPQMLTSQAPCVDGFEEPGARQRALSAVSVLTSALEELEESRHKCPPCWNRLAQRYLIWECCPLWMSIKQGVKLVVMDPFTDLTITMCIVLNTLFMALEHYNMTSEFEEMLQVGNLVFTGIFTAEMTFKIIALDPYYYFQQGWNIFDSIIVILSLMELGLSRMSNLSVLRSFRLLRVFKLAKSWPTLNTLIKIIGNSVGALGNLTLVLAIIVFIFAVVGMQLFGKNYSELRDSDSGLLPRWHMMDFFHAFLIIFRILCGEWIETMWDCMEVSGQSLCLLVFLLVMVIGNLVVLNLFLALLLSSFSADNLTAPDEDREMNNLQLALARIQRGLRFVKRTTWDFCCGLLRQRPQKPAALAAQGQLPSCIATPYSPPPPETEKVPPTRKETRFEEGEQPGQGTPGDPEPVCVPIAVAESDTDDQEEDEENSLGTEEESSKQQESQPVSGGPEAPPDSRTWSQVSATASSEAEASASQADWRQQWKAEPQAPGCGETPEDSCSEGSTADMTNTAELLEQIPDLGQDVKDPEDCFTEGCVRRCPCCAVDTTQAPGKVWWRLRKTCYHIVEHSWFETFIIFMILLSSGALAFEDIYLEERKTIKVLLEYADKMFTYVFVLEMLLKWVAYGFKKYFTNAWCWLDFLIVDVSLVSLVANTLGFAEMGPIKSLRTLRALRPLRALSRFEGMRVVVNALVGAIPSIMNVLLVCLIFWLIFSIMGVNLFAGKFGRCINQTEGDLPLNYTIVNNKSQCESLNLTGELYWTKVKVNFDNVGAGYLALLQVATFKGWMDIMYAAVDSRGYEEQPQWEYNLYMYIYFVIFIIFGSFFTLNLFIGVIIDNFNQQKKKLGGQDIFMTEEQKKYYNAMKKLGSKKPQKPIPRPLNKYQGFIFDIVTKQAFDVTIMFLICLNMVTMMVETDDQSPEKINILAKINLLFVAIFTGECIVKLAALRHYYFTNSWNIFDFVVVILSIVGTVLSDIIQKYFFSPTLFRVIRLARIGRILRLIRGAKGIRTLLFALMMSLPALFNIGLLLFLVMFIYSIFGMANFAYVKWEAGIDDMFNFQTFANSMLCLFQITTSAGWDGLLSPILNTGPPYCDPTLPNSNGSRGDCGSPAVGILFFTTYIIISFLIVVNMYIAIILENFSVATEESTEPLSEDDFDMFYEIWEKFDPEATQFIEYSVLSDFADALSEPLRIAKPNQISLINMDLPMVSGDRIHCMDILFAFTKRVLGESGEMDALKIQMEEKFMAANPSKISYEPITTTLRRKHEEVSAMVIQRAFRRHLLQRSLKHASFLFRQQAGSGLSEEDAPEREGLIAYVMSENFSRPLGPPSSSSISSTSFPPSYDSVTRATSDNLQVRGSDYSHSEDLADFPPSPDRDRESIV
In short: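 Stable HEK293 line expressing human NaV1.5, recorded by population patch clamp on the IonWorks Quattro.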

**Q.** How did the IC50 turn out when `CC[C@H](C)[C@@H]1NC(=O)[C@@H]2CSSC[C@@H]3NC(=O)[C@H](C(C)C)NC(=O)[C@H](CC(C)C)NC(=O)[C@H](CC(N)=O)NC(=O)[C@@H]4CCCN4C(=O)[C@H](CCCNC(=N)N)NC(=O)[C@H](CSSC[C@H](NC(=O)[C@@H](N)CC(=O)O)C(=O)N[C@@H](CC(C)C)C(=O)NCC(=O)N[C@@H](Cc4ccccc4)C(=O)N[C@@H](CCC(=O)O)C(=O)N[C@@H](CCCNC(=N)N)C(=O)N[C@@H](CCCCN)C(=O)N2)NC(=O)[C@H](CSSC[C@@H](C(=O)N[C@@H](CCCCN)C(=O)N[C@@H](Cc2ccc(O)cc2)C(=O)N[C@H](C(=O)N[C@@H](Cc2ccccc2)C(N)=O)C(C)C)NC(=O)[C@H](Cc2c[nH]c4ccccc24)NC(=O)[C@H](CCCCN)NC(=O)[C@H](Cc2cnc[nH]2)NC(=O)[C@H]([C@@H](C)O)NC(=O)[C@H](CCCNC(=N)N)NC(=O)[C@H](CO)NC3=O)NC(=O)[C@H](CCCCN)NC(=O)[C@H](CC(=O)O)NC(=O)[C@H](CC(N)=O)NC(=O)[C@H](CC(=O)O)NC(=O)[C@@H]2CCCN2C1=O` (H-DCLGFERKCIPDNDKCCRPNLVCSRTHKWCKYVF-NH2; disulfide 2-17, 9-23, 16-30) was run?
**A.** > 5 µM

**Q.** `CSCC[C@@H]1NC(=O)[C@H](Cc2ccccc2)NC(=O)CNC(=O)[C@H](CC(C)C)NC(=O)[C@@H](NC(=O)[C@@H](N)CC(=O)O)CSSC[C@@H]2NC(=O)[C@@H]3CSSC[C@@H](C(=O)N[C@@H](CCCCN)C(=O)N[C@@H](Cc4ccc(O)cc4)C(=O)N[C@H](C(=O)N[C@@H](Cc4ccccc4)C(N)=O)C(C)C)NC(=O)[C@H](Cc4c[nH]c5ccccc45)NC(=O)[C@H](CCCCN)NC(=O)[C@H](Cc4cnc[nH]4)NC(=O)[C@H]([C@@H](C)O)NC(=O)[C@H](CCCNC(=N)N)NC(=O)[C@H](CO)NC(=O)[C@H](CSSC[C@H](NC(=O)[C@H](CCCCN)NC(=O)[C@H](CCCNC(=N)N)NC1=O)C(=O)N[C@@H](CO)C(=O)N1CCC[C@H]1C(=O)N[C@@H](CC(=O)O)C(=O)N[C@@H](CC(N)=O)C(=O)N[C@@H](CC(=O)O)C(=O)N[C@@H](CCCCN)C(=O)N3)NC(=O)[C@H](C(C)C)NC(=O)[C@H](CC(C)C)NC(=O)[C@H](CC(N)=O)NC(=O)[C@@H]1CCCN1C(=O)[C@H](CCCNC(=N)N)NC2=O` (H-DCLGFMRKCSPDNDKCCRPNLVCSRTHKWCKYVF-NH2; disulfide 2-17, 9-23, 16-30) was tested. Which IC50 did it give?
**A.** > 2.7 µM

**Q.** How did the IC50 turn out when `CC[C@H](C)[C@@H]1NC(=O)[C@@H]2CSSC[C@@H]3NC(=O)[C@H](C(C)C)NC(=O)[C@H](CC(C)C)NC(=O)[C@H](CC(N)=O)NC(=O)[C@@H]4CCCN4C(=O)[C@H](CCCNC(=N)N)NC(=O)[C@H](CSSC[C@H](NC(=O)[C@@H](N)CC(=O)O)C(=O)N[C@@H](CC(C)C)C(=O)N[C@@H](Cc4c[nH]c5ccccc45)C(=O)N[C@@H](Cc4ccccc4)C(=O)N[C@@H](CCSC)C(=O)N[C@@H](CCCNC(=N)N)C(=O)N[C@@H](CCCCN)C(=O)N2)NC(=O)[C@H](CSSC[C@@H](C(=O)N[C@@H](CCCCN)C(=O)N[C@@H](Cc2ccc(O)cc2)C(=O)N[C@H](C(=O)N[C@@H](Cc2ccccc2)C(N)=O)C(C)C)NC(=O)[C@H](Cc2c[nH]c4ccccc24)NC(=O)[C@H](CCCCN)NC(=O)[C@H](Cc2cnc[nH]2)NC(=O)[C@H]([C@@H](C)O)NC(=O)[C@H](CCCNC(=N)N)NC(=O)[C@H](CO)NC3=O)NC(=O)[C@H](CCCCN)NC(=O)[C@H](CC(=O)O)NC(=O)[C@H](CC(N)=O)NC(=O)[C@H](CC(=O)O)NC(=O)[C@@H]2CCCN2C1=O` (H-DCLWFMRKCIPDNDKCCRPNLVCSRTHKWCKYVF-NH2; disulfide 2-17, 9-23, 16-30) was run?
**A.** > 5 µM

**Q.** For `CC[C@H](C)[C@@H]1NC(=O)[C@@H]2CSSC[C@@H]3NC(=O)[C@H](C(C)C)NC(=O)[C@H](CC(C)C)NC(=O)[C@H](CC(N)=O)NC(=O)[C@@H]4CCCN4C(=O)[C@H](CCCNC(=N)N)NC(=O)[C@H](CSSC[C@H](NC(=O)[C@@H](N)CC(=O)O)C(=O)N[C@@H](CC(C)C)C(=O)NCC(=O)N[C@@H](Cc4cccc5ccccc45)C(=O)N[C@@H](CCSC)C(=O)N[C@@H](CCCNC(=N)N)C(=O)N[C@@H](CCCCN)C(=O)N2)NC(=O)[C@H](CSSC[C@@H](C(=O)N[C@@H](CCCCN)C(=O)N[C@@H](Cc2ccc(O)cc2)C(=O)N[C@H](C(=O)N[C@@H](Cc2ccccc2)C(N)=O)C(C)C)NC(=O)[C@H](Cc2c[nH]c4ccccc24)NC(=O)[C@H](CCCCN)NC(=O)[C@H](Cc2c[nH]cn2)NC(=O)[C@H]([C@@H](C)O)NC(=O)[C@H](CCCNC(=N)N)NC(=O)[C@H](CO)NC3=O)NC(=O)[C@H](CCCCN)NC(=O)[C@H](CC(=O)O)NC(=O)[C@H](CC(N)=O)NC(=O)[C@H](CC(=O)O)NC(=O)[C@@H]2CCCN2C1=O`, which IC50 is on record?
**A.** > 5 µM

**Q.** `CC[C@H](C)[C@@H]1NC(=O)[C@@H]2CSSC[C@@H]3NC(=O)[C@H](C(C)C)NC(=O)[C@H](CC(C)C)NC(=O)[C@H](CC(N)=O)NC(=O)[C@@H]4CCCN4C(=O)[C@H](CCCNC(=N)N)NC(=O)[C@H](CSSC[C@H](NC(=O)[C@@H](N)CC(=O)O)C(=O)N[C@@H](CC(C)C)C(=O)NCC(=O)N[C@@H](Cc4ccccc4)C(=O)N[C@@H](CCSC)C(=O)N[C@@H](CCCNC(=N)N)C(=O)N[C@@H](CCCCN)C(=O)N2)NC(=O)[C@H](CSSC[C@@H](C(=O)N[C@@H](CCCCN)C(=O)N[C@@H](Cc2ccc(O)cc2)C(N)=O)NC(=O)[C@H](Cc2c[nH]c4ccccc24)NC(=O)[C@H](CCCCN)NC(=O)[C@H](Cc2cnc[nH]2)NC(=O)[C@H]([C@@H](C)O)NC(=O)[C@H](CCCNC(=N)N)NC(=O)[C@H](CO)NC3=O)NC(=O)[C@H](CCCCN)NC(=O)[C@H](CC(=O)O)NC(=O)[C@H](CC(N)=O)NC(=O)[C@H](CC(=O)O)NC(=O)[C@@H]2CCCN2C1=O` (H-DCLGFMRKCIPDNDKCCRPNLVCSRTHKWCKY-NH2; disulfide 2-17, 9-23, 16-30) was tested. Which IC50 did it give?
**A.** > 5 µM

**Q.** `CSCC[C@@H]1NC(=O)[C@H](Cc2ccccc2)NC(=O)CNC(=O)[C@H](CC(C)C)NC(=O)[C@@H](NC(=O)[C@@H](N)CC(=O)O)CSSC[C@@H]2NC(=O)[C@@H]3CSSC[C@@H](C(=O)N[C@@H](CCCCN)C(=O)N[C@@H](Cc4ccc(O)cc4)C(=O)N[C@H](C(=O)N[C@@H](Cc4ccccc4)C(N)=O)C(C)C)NC(=O)[C@H](Cc4c[nH]c5ccccc45)NC(=O)[C@H](CCCCN)NC(=O)[C@H](Cc4cnc[nH]4)NC(=O)[C@H]([C@@H](C)O)NC(=O)[C@H](CCCNC(=N)N)NC(=O)[C@H](CO)NC(=O)[C@H](CSSC[C@H](NC(=O)[C@H](CCCCN)NC(=O)[C@H](CCCNC(=N)N)NC1=O)C(=O)N[C@@H](Cc1ccc(O)cc1)C(=O)N1CCC[C@H]1C(=O)N[C@@H](CC(=O)O)C(=O)N[C@@H](CC(N)=O)C(=O)N[C@@H](CC(=O)O)C(=O)N[C@@H](CCCCN)C(=O)N3)NC(=O)[C@H](C(C)C)NC(=O)[C@H](CC(C)C)NC(=O)[C@H](CC(N)=O)NC(=O)[C@@H]1CCCN1C(=O)[C@H](CCCNC(=N)N)NC2=O` (H-DCLGFMRKCYPDNDKCCRPNLVCSRTHKWCKYVF-NH2; disulfide 2-17, 9-23, 16-30) was tested. Which IC50 did it give?
**A.** > 5 µM

**Q.** How did the IC50 turn out when `CC[C@H](C)[C@@H]1NC(=O)[C@@H]2CSSC[C@@H]3NC(=O)[C@H](C(C)C)NC(=O)[C@H](CC(C)C)NC(=O)[C@H](CC(N)=O)NC(=O)[C@@H]4CCCN4C(=O)[C@H](CCCNC(=N)N)NC(=O)[C@H](CSSC[C@H](NC(=O)[C@@H](N)CC(=O)O)C(=O)N[C@@H](CC(C)C)C(=O)NCC(=O)N[C@@H](Cc4ccccc4)C(=O)N[C@@H](CCSC)C(=O)N[C@@H](CCCNC(=N)N)C(=O)N[C@@H](CCCCN)C(=O)N2)NC(=O)[C@H](CSSC[C@@H](C(=O)N[C@@H](CCCCN)C(=O)N[C@@H](Cc2ccc(O)cc2)C(=O)N[C@H](C(=O)N[C@@H](Cc2ccccc2)C(=O)N[C@@H](CCCCN)C(N)=O)C(C)C)NC(=O)[C@H](Cc2c[nH]c4ccccc24)NC(=O)[C@H](CCCCN)NC(=O)[C@H](Cc2cnc[nH]2)NC(=O)[C@H]([C@@H](C)O)NC(=O)[C@H](CCCNC(=N)N)NC(=O)[C@H](CO)NC3=O)NC(=O)[C@H](CCCCN)NC(=O)[C@H](CC(=O)O)NC(=O)[C@H](CC(N)=O)NC(=O)[C@H](CC(=O)O)NC(=O)[C@@H]2CCCN2C1=O` was run?
**A.** > 5 µM

**Q.** `CC[C@H](C)[C@@H]1NC(=O)[C@@H]2CSSC[C@@H]3NC(=O)[C@H](C(C)C)NC(=O)[C@H](CC(C)C)NC(=O)[C@H](CC(N)=O)NC(=O)[C@@H]4CCCN4C(=O)[C@H](CCCNC(=N)N)NC(=O)[C@H](CSSC[C@H](NC(=O)[C@@H](N)CC(=O)O)C(=O)N[C@@H](CC(C)C)C(=O)NCC(=O)N[C@@H](Cc4ccccc4)C(=O)N[C@@H](CCSC)C(=O)N[C@@H](CCCNC(=N)N)C(=O)N[C@@H](CCCCN)C(=O)N2)NC(=O)[C@H](CSSC[C@@H](C(=O)N[C@@H](CCCCN)C(=O)N[C@@H](Cc2ccc(O)cc2)C(=O)N[C@H](C(=O)N[C@@H](Cc2ccccc2)C(N)=O)C(C)C)NC(=O)[C@H](Cc2c[nH]c4ccccc24)NC(=O)[C@H](CCCCN)NC(=O)[C@H](Cc2cnc[nH]2)NC(=O)[C@H]([C@@H](C)O)NC(=O)[C@H](CCCNC(=N)N)NC(=O)[C@H](CO)NC3=O)NC(=O)[C@H](CCCCN)NC(=O)[C@H](CC(=O)O)NC(=O)[C@H](CC(N)=O)NC(=O)[C@H](CCCCN)NC(=O)[C@@H]2CCCN2C1=O` (H-DCLGFMRKCIPKNDKCCRPNLVCSRTHKWCKYVF-NH2; disulfide 2-17, 9-23, 16-30) was tested. Which IC50 did it give?
**A.** > 4.7 µM

same assay, conditions: hek293

**Q.** With `CC[C@H](C)[C@@H]1NC(=O)[C@@H]2CSSC[C@@H]3NC(=O)[C@H](C(C)C)NC(=O)[C@H](CC(C)C)NC(=O)[C@H](CC(N)=O)NC(=O)[C@@H]4CCCN4C(=O)[C@H](CCCNC(=N)N)NC(=O)[C@H](CSSC[C@H](NC(=O)[C@@H](N)CC(=O)O)C(=O)N[C@@H](CC(C)C)C(=O)NCC(=O)N[C@@H](Cc4ccccc4)C(=O)N[C@@H](CCSC)C(=O)N[C@@H](CCCNC(=N)N)C(=O)N[C@@H](CCCCN)C(=O)N2)NC(=O)[C@H](CSSC[C@@H](C(=O)N[C@@H](CCCCN)C(=O)N[C@@H](Cc2ccc(O)cc2)C(=O)N[C@H](C(=O)N[C@@H](Cc2ccccc2)C(=O)O)C(C)C)NC(=O)[C@H](Cc2c[nH]c4ccccc24)NC(=O)[C@H](CCCCN)NC(=O)[C@H](Cc2cnc[nH]2)NC(=O)[C@H]([C@@H](C)O)NC(=O)[C@H](CCCNC(=N)N)NC(=O)[C@H](CO)NC3=O)NC(=O)[C@H](CCCCN)NC(=O)[C@H](CC(=O)O)NC(=O)[C@H](CC(N)=O)NC(=O)[C@H](CC(=O)O)NC(=O)[C@@H]2CCCN2C1=O` (stereo in doubt; 158) as the compound, how does the IC50 read?
**A.** > 5 µM
